Assay results taken from ChEMBL document CHEMBL3745596, “Chlorophenoxy aminoalkyl derivatives as histamine H(3)R ligands and antiseizure agents” (Bioorg Med Chem, 2016).
pKi: −log10 of the molar value. Calls of active or inactive are those of the source.

What was measured:
[1] = test system: Rattus norvegicus; experiment: Neurotoxicity in Sprague-Dawley rat at 30 mg/kg, ip after 0.25 hrs by rotarod test; assay type: toxicity, organism-based; settings: in vivo
Procedure, shortened: (§1)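 Male Sprague–Dawley rats given compound ip as a suspension in 0.5% methylcellulose, groups of four. Rotarod: 1 inch knurled rod at 6 rpm; three falls within 1 min counts as neurotoxic. Scored as number toxic/number tested at pretreatment times between 0.25 and 4 h, or at the stated time.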

[2] = test system: Mus musculus; experiment: Anticonvulsant activity in CF1 albino mouse assessed as protection against subcutaneous pentetrazole-induced seizure at 30 mg/kg, ip after 0.5 hrs; assay type: functional, organism-based
Procedure, shortened: (§2)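 Male CF-1 mice, ip in 0.5% methylcellulose; pentetrazole at CD97 (85 mg/kg) injected subcutaneously in a loose fold of neck skin. Observed 30 min; absence of even a threshold seizure (single clonic spasm lasting at least 5 s) counted as protection. Scored protected/tested, or ED50.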

[3] = test system: Mus musculus; experiment: Neurotoxicity in CF1 albino mouse at 30 mg/kg, ip after 0.5 hrs by rotarod test; assay type: toxicity, organism-based; settings: in vivo
Procedure, shortened: (§3)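 Rotarod neurotoxicity in male albino CF-1 mice dosed ip with compound suspended in 0.5% methylcellulose. Animal placed on a 1 inch diameter knurled plastic rod rotating at 6 rpm. Neurotoxicity scored when the animal falls off three times within 1 min. Readout is number of animals toxic/number tested at the stated time after dosing. TD50 with 95% confidence interval from the quantitative study.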

[4] = test system: Mus musculus; experiment: Neurotoxicity in CF1 albino mouse at 50 mg/kg, ip after 0.25 hrs by rotarod test; assay type: toxicity, organism-based; settings: in vivo; procedure, shortened: as §3
[5] = test system: Mus musculus; experiment: Neurotoxicity in CF1 albino mouse at 10 mg/kg, ip after 0.5 hrs by rotarod test; assay type: toxicity, organism-based; settings: in vivo
Procedure, shortened: (§4)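 Rotarod neurotoxicity in male CF-1 mice dosed ip as 0.5% methylcellulose suspension: mouse placed on 1 inch knurled rod rotating at 6 rpm; toxicity when the animal falls off three times within 1 min, with other signs noted. Scored as toxic/tested at 0.5 h and 4 h.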

[6] = Neuroprotective activity in hippocampal slice (unknown origin) assessed as protection against kainic acid-induced cell death using propidium iodide staining; assay type: functional; settings: Hippocampus
Procedure, shortened: (§5)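 Organotypic hippocampal slice cultures exposed to NMDA or kainic acid alone or with compound; propidium iodide in all wells; PI fluorescence intensity of slices, proportional to cell death, compared with excitotoxin-only slices; qualitative.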

[7] = test system: Mus musculus; experiment: Neurotoxicity in CF1 albino mouse at 3 mg/kg, ip after 0.5 hrs by rotarod test; assay type: toxicity, organism-based; settings: in vivo; procedure, shortened: as §3
[8] = test system: Mus musculus; experiment: Neurotoxicity in CF1 albino mouse at 50 mg/kg, ip after 1 hr by rotarod test; assay type: toxicity, organism-based; settings: in vivo; procedure, shortened: as §3
[9] = test system: Rattus norvegicus; experiment: Anticonvulsant activity in Sprague-Dawley rat assessed as protection against maximal electroshock-induced seizure at 30 mg/kg, ip after 4 hrs; assay type: functional, organism-based
[10] = test system: Mus musculus; experiment: Neurotoxicity in CF1 albino mouse at 50 mg/kg, ip after 4 hrs by rotarod test; assay type: toxicity, organism-based; settings: in vivo; procedure, shortened: as §3
[11] = test system: Mus musculus; experiment: Anticonvulsant activity in CF1 albino mouse assessed as protection against maximal electroshock-induced seizure at 30 mg/kg, ip after 4 hrs; assay type: functional, organism-based
Procedure, shortened: (§6)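 Male CF-1 mice dosed ip as suspension in 0.5% methylcellulose. Corneal electrodes deliver 60 Hz alternating current, 50 mA for […], after a drop of 0.5% tetracaine HCl in 0.9% NaCl per eye. Protection means abolition of hindlimb tonic extension; scored as protected/tested, or ED50 with 95% confidence interval.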

[12] = test system: Mus musculus; experiment: Neurotoxicity in CF1 albino mouse at 300 mg/kg, ip after 4 hrs by rotarod test; assay type: toxicity, organism-based; settings: in vivo; procedure, shortened: as §3
[13] = test system: Rattus norvegicus; experiment: Anticonvulsant activity in ip dosed Sprague-Dawley rat assessed as protection against subcutaneous pentetrazole-induced seizure after 0.25 hrs; assay type: functional
[14] = test system: Mus musculus; experiment: Neurotoxicity in ip dosed CF1 albino mouse after 0.25 hrs by rotarod test; assay type: toxicity, organism-based; settings: in vivo
Procedure, shortened: as §3, with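 “dosing.” for “dosing. TD50 with 95% confidence interval from the quantitative study.”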

[15] = test system: Mus musculus; experiment: Anticonvulsant activity in CF1 albino mouse assessed as protection against maximal electroshock-induced seizure at 30 mg/kg, ip after 0.5 hrs; assay type: functional, organism-based; procedure, shortened: as §6
[16] = test system: Mus musculus; experiment: Anticonvulsant activity in CF1 albino mouse assessed as protection against subcutaneous pentetrazole-induced seizure at 30 mg/kg, ip after 4 hrs; assay type: functional, organism-based; procedure, shortened: as §2
[17] = test system: Rattus norvegicus; experiment: Neurotoxicity in Sprague-Dawley rat at 30 mg/kg, ip after 2 hrs by rotarod test; assay type: toxicity, organism-based; settings: in vivo; procedure, shortened: as §1
[18] = Neuroprotective activity in hippocampal slice (unknown origin) assessed as protection against NMDA-induced cell death using propidium iodide staining; assay type: functional; settings: Hippocampus; procedure, shortened: as §5
[19] = test system: Mus musculus; experiment: Anticonvulsant activity in CF1 albino mouse assessed as protection against 6 Hz-psychomotor-induced seizure at 50 mg/kg, ip after 1 hr; assay type: functional, organism-based
Procedure, shortened: (§7)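 Male CF-1 mice, ip suspension in 0.5% methylcellulose. Corneal stimulation 0.2 ms monopolar rectangular pulses at 6 Hz, 32 mA for 3 s via constant-current device; mice without minimal clonic phase seizure counted protected. Groups of four; read at 0.25, 0.5, 1, 2, 4 h; result as protected/tested.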

[20] = test system: Mus musculus; experiment: Anticonvulsant activity in CF1 albino mouse assessed as protection against maximal electroshock-induced seizure at 3 mg/kg, ip after 0.5 hrs; assay type: functional, organism-based; procedure, shortened: as §6
[21] = test system: Mus musculus; experiment: Anticonvulsant activity in CF1 albino mouse assessed as protection against 6 Hz-psychomotor-induced seizure at 50 mg/kg, ip after 0.25 hrs; assay type: functional, organism-based; procedure, shortened: as §7
[22] = test system: Mus musculus; experiment: Neurotoxicity in CF1 albino mouse assessed as unable to grasp rotarod, sedated and myoclonic jerks at 100 mg/kg, ip after 0.5 hrs by rotarod test; assay type: toxicity, organism-based; settings: in vivo; procedure, shortened: as §4
[23] = test system: Mus musculus; experiment: Neurotoxicity in CF1 albino mouse at 100 mg/kg, ip after 4 hrs by rotarod test; assay type: toxicity, organism-based; settings: in vivo; procedure, shortened: as §3
[24] = test system: Mus musculus; experiment: Neurotoxicity in CF1 albino mouse at 50 mg/kg, ip after 0.5 hrs by rotarod test; assay type: toxicity, organism-based; settings: in vivo; procedure, shortened: as §3
[25] = test system: Mus musculus; experiment: Anticonvulsant activity in CF1 albino mouse assessed as protection against 6 Hz-psychomotor-induced seizure at 50 mg/kg, ip after 4 hrs; assay type: functional, organism-based; procedure, shortened: as §7
[26] = test system: Rattus norvegicus; experiment: Neurotoxicity in Sprague-Dawley rat at 30 mg/kg, ip after 1 hr by rotarod test; assay type: toxicity, organism-based; settings: in vivo; procedure, shortened: as §1
[27] = test system: Mus musculus; experiment: Neurotoxicity in CF1 albino mouse at 30 mg/kg, ip after 4 hrs by rotarod test; assay type: toxicity, organism-based; settings: in vivo; procedure, shortened: as §3
[28] = test system: Mus musculus; experiment: Neurotoxicity in CF1 albino mouse at 45 mg/kg, ip after 0.25 to 0.5 hrs by rotarod test; assay type: toxicity, organism-based; settings: in vivo; procedure, shortened: as §3
[29] = test system: Mus musculus; experiment: Anticonvulsant activity in CF1 albino mouse assessed as protection against maximal electroshock-induced seizure at 10 mg/kg, ip after 0.5 hrs; assay type: functional, organism-based; procedure, shortened: as §6
[30] = molecular target: Histamine H3 receptor (Homo sapiens, UniProt Q9Y5N1); experiment: Displacement of [3H]-Nalpha-methylhistamine from human recombinant histamine H3 receptor expressed in HEK293 cells after 90 mins; assay type: cell-based
Histamine H3 receptor, sequence (Q9Y5N1 whole entry): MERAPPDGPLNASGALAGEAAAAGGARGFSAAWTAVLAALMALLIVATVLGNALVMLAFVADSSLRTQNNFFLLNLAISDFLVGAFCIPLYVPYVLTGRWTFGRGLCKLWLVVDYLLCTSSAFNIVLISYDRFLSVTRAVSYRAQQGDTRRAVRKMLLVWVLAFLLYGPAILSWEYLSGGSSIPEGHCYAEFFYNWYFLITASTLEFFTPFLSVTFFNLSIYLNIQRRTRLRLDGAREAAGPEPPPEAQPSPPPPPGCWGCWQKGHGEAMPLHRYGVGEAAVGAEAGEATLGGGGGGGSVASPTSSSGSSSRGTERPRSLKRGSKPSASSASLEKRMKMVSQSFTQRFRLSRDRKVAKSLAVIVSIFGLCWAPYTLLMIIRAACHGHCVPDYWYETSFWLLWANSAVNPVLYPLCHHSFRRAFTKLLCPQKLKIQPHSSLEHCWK

[31] = test system: Mus musculus; experiment: Anticonvulsant activity in CF1 albino mouse temporal lobe epilepsy model at 30 mg/kg, ip; assay type: functional, organism-based
Procedure, shortened: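 Adult male CF1 mice corneal-kindled to 5 consecutive secondarily generalized seizures (Racine stage 4 or 5). Four fully kindled mice dosed ip and tested 0.5 h later; seizure score below 3 counted protected.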

[32] = test system: Mus musculus; experiment: Neurotoxicity in CF1 albino mouse assessed as death at 300 mg/kg, ip after 0.5 hrs by rotarod test; assay type: toxicity, organism-based; settings: in vivo
Procedure, shortened: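 Male albino CF-1 mice dosed ip with compound suspended in 0.5% methylcellulose, then placed on a 1-inch knurled plastic rod turning at 6 rpm. A fall three times within 1 min counted as neurotoxicity. Observations were made at 0.5 h and 4 h after dosing. Result given as animals showing toxicity per animals tested, with the kind of toxicity recorded.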

[33] = test system: Rattus norvegicus; experiment: Anticonvulsant activity in ip dosed Sprague-Dawley rat assessed as protection against maximal electroshock-induced seizure after 0.25 hrs; assay type: functional
[34] = test system: Rattus norvegicus; experiment: Protective index, ratio of TD50 for ip dosed Sprague-Dawley rat to ED50 for ip dosed Sprague-Dawley rat assessed as protection against maximal electroshock-induced seizure after 0.5 hrs; assay type: functional
Procedure, shortened: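 PI = TD50/ED50. Male CF-1 mice or male Sprague–Dawley rats given compound ip as 0.5% methylcellulose suspension. MES: 60 Hz corneal current, 50 mA mice or 150 mA rats, for […] after tetracaine eye drops; protection is abolition of hindlimb tonic extension.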

[35] = test system: Mus musculus; experiment: Neurotoxicity in CF1 albino mouse at 50 mg/kg, ip after 2 hrs by rotarod test; assay type: toxicity, organism-based; settings: in vivo; procedure, shortened: as §3
[36] = test system: Rattus norvegicus; experiment: Anticonvulsant activity in Sprague-Dawley rat assessed as protection against pilocarpine-induced convulsive status epilepticus at 65 mg/kg, ip; assay type: functional, organism-based
Procedure, shortened: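 Male Sprague Dawley rats (150–180 g) dosed ip, pilocarpine 50 mg/kg ip given; compound dosed immediately at first behavioral Stage 3 seizure or 30 min later. Number protected from Racine Stage 3 or greater seizures recorded.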

[37] = test system: Rattus norvegicus; experiment: Neurotoxicity in Sprague-Dawley rat at 30 mg/kg, ip after 4 hrs by rotarod test; assay type: toxicity, organism-based; settings: in vivo; procedure, shortened: as §1
[38] = test system: Mus musculus; experiment: Anticonvulsant activity in CF1 albino mouse assessed as protection against maximal electroshock-induced seizure at 100 mg/kg, ip after 0.5 hrs; assay type: functional, organism-based; procedure, shortened: as §6
[39] = test system: Rattus norvegicus; experiment: Neurotoxicity in Sprague-Dawley rat at 30 mg/kg, ip after 0.5 hrs by rotarod test; assay type: toxicity, organism-based; settings: in vivo; procedure, shortened: as §1
[40] = test system: Mus musculus; experiment: Anticonvulsant activity in CF1 albino mouse assessed as protection against 6 Hz-psychomotor-induced seizure at 50 mg/kg, ip after 2 hrs; assay type: functional, organism-based; procedure, shortened: as §7
[41] = test system: Rattus norvegicus; experiment: Anticonvulsant activity in Sprague-Dawley rat assessed as protection against maximal electroshock-induced seizure at 30 mg/kg, po; assay type: functional

In the case of `Clc1ccc(OCCCCCCN2CCCCCC2)cc1.O=C(O)C(=O)O`, the Activity [1] was “Non-toxic”, the Activity [2] was “inactive” and the Activity [3] was “Non-toxic”. For the same compound, the Activity [4] was “Non-toxic”, the Activity [5] was “Non-toxic” and the Activity [6] was “inactive”. For the same compound, the Activity [7] was “Non-toxic”, the Activity [8] was “Non-toxic” and the Activity [9] was “inactive”. The Activity [10] was “Non-toxic”, the Activity [11] was “inactive” and the Activity [12] was “Non-toxic”. The ED50 [13] was greater than 47 mg/kg, the “TD50 (median neurotoxic dose)” value [14] was 36.2 mg/kg and the Activity [15] was “Active”. The Activity [16] was “inactive”, the Activity [17] was “Non-toxic” and the Activity [18] was “inactive”. For the same compound, the Activity [19] was “inactive”, the Activity [20] was “inactive” and the Activity [21] was “inactive”. For the same compound, the Activity [22] was “Toxic”, the Activity [23] was “Non-toxic” and the Activity [24] was “Non-toxic”. For the same compound, the Activity [25] was “inactive”, the Activity [26] was “Non-toxic” and the Activity [27] was “Non-toxic”. The Activity [28] was “Toxic”, the Activity [29] was “inactive” and the pKi [30] was 6.63. The Activity [31] was “inactive”, the Activity [32] was “Toxic” and the ED50 [33] was 14 mg/kg. The “Ratio TD50/ED50” value [34] was 3.2, the Activity [35] was “Non-toxic” and the Activity [36] was “Active”. The Activity [37] was “Non-toxic”, the Activity [38] was “Active” and the Activity [39] was “Non-toxic”. For the same compound, the Activity [40] was “inactive” and the Activity [41] was 25%.
